Test system: U2OS
Experiment: Multiplex assay against U2OS
Type: toxicity, cell-based
Details: human
Outline: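 Cells stained live at seeding with Hoechst33342, BioTracker Green Microtubule Cytoskeleton Dye, MitoTracker Red and Annexin V Alexa Fluor 680 were imaged on a CQ1 microscope at 37°C and 5% CO2 after compound addition. Their classification by CellPathfinder machine-learning gating ran from Hoechst high-intensity objects versus normal cells, to healthy, pyknosed or fragmented nuclei among normal cells, to mitotic or apoptotic among pyknosed cells. Tubulin, mitochondrial-mass and membrane-permeability phenotypes are per cents of healthy-nucleus cells.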

[1] = 12 h, 1 µM, compound concentration 1 uM, replicate 1
[2] = 12 h, 1 µM, compound concentration 1 uM, replicate 2
[3] = 12 h, 10 µM, compound concentration 10 uM, replicate 1
[4] = 12 h, 10 µM, compound concentration 10 uM, replicate 2
[5] = 24 h, 1 µM, compound concentration 1 uM, replicate 1
[6] = 24 h, 1 µM, compound concentration 1 uM, replicate 2
[7] = 24 h, 10 µM, compound concentration 10 uM, replicate 1
[8] = 24 h, 10 µM, compound concentration 10 uM, replicate 2
[9] = 48 h, 1 µM, compound concentration 1 uM, replicate 1
[10] = 48 h, 1 µM, compound concentration 1 uM, replicate 2
[11] = 48 h, 10 µM, compound concentration 10 uM, replicate 1
[12] = 48 h, 10 µM, compound concentration 10 uM, replicate 2

Structure (SMILES): CNc1cc(Oc2cc(C(=O)Nc3cc(N4CCN(C)CC4)cc(C(F)(F)F)c3)ccc2C)ncn1
- Population Apoptotic (%) [1]: 32%
- Population Healthy Nuclei (%) [1]: 59%
- Population Hoechst High Intensity Objects (%) [1]: 11%
- Population Membrane Permeable-Phenotype (%) [1]: 4%
- Population Mitochondria Different-Phenotype (%) [1]: 68%
- Population Mitotic Cells (%) [1]: 67%
- Population Normal (%) [1]: 88%
- Population Pyknosed Nuclei (%) [1]: 30%
- Population Tubulin-Different-Phenotype (%) [1]: 60%
- Total Cell Count [1]: 176
- Population Apoptotic (%) [2]: 54%
- Population Fragmented Nuclei (%) [2]: 10%
- Population Healthy Nuclei (%) [2]: 73%
- Population Hoechst High Intensity Objects (%) [2]: 2%
- Population Membrane Permeable-Phenotype (%) [2]: 10%
- Population Mitochondria Different-Phenotype (%) [2]: 60%
- Population Mitotic Cells (%) [2]: 45%
- Population Normal (%) [2]: 97%
- Population Pyknosed Nuclei (%) [2]: 16%
- Population Tubulin-Different-Phenotype (%) [2]: 52%
- Total Cell Count [2]: 56
- Population Apoptotic (%) [3]: 90%
- Population Fragmented Nuclei (%) [3]: 40%
- Population Healthy Nuclei (%) [3]: 10%
- Population Hoechst High Intensity Objects (%) [3]: 6%
- Population Membrane Permeable-Phenotype (%) [3]: 100%
- Population Mitochondria Different-Phenotype (%) [3]: 100%
- Population Mitotic Cells (%) [3]: 9%
- Population Normal (%) [3]: 93%
- Population Pyknosed Nuclei (%) [3]: 48%
- Population Tubulin-Different-Phenotype (%) [3]: 100%
- Total Cell Count [3]: 116
- Population Apoptotic (%) [4]: 73%
- Population Fragmented Nuclei (%) [4]: 24%
- Population Healthy Nuclei (%) [4]: 13%
- Population Hoechst High Intensity Objects (%) [4]: 33%
- Population Membrane Permeable-Phenotype (%) [4]: 58%
- Population Mitochondria Different-Phenotype (%) [4]: 66%
- Population Mitotic Cells (%) [4]: 26%
- Population Normal (%) [4]: 66%
- Population Pyknosed Nuclei (%) [4]: 61%
- Population Tubulin-Different-Phenotype (%) [4]: 66%
- Total Cell Count [4]: 70
- Population Apoptotic (%) [5]: 46%
- Population Fragmented Nuclei (%) [5]: 11%
- Population Healthy Nuclei (%) [5]: 64%
- Population Hoechst High Intensity Objects (%) [5]: 9%
- Population Membrane Permeable-Phenotype (%) [5]: 10%
- Population Mitochondria Different-Phenotype (%) [5]: 64%
- Population Mitotic Cells (%) [5]: 53%
- Population Normal (%) [5]: 90%
- Population Pyknosed Nuclei (%) [5]: 23%
- Population Tubulin-Different-Phenotype (%) [5]: 55%
- Total Cell Count [5]: 174
- Population Apoptotic (%) [6]: 50%
- Population Fragmented Nuclei (%) [6]: 16%
- Population Healthy Nuclei (%) [6]: 63%
- Population Hoechst High Intensity Objects (%) [6]: 6%
- Population Membrane Permeable-Phenotype (%) [6]: 13%
- Population Mitochondria Different-Phenotype (%) [6]: 68%
- Population Mitotic Cells (%) [6]: 50%
- Population Normal (%) [6]: 93%
- Population Pyknosed Nuclei (%) [6]: 19%
- Population Tubulin-Different-Phenotype (%) [6]: 51%
- Total Cell Count [6]: 58
- Population Apoptotic (%) [7]: 93%
- Population Fragmented Nuclei (%) [7]: 47%
- Population Healthy Nuclei (%) [7]: 3%
- Population Hoechst High Intensity Objects (%) [7]: 10%
- Population Membrane Permeable-Phenotype (%) [7]: 100%
- Population Mitochondria Different-Phenotype (%) [7]: 100%
- Population Mitotic Cells (%) [7]: 6%
- Population Normal (%) [7]: 89%
- Population Pyknosed Nuclei (%) [7]: 48%
- Population Tubulin-Different-Phenotype (%) [7]: 100%
- Total Cell Count [7]: 120
- Population Apoptotic (%) [8]: 76%
- Population Fragmented Nuclei (%) [8]: 16%
- Population Healthy Nuclei (%) [8]: 23%
- Population Hoechst High Intensity Objects (%) [8]: 48%
- Population Membrane Permeable-Phenotype (%) [8]: 80%
- Population Mitochondria Different-Phenotype (%) [8]: 80%
- Population Mitotic Cells (%) [8]: 23%
- Population Normal (%) [8]: 51%
- Population Pyknosed Nuclei (%) [8]: 60%
- Population Tubulin-Different-Phenotype (%) [8]: 80%
- Total Cell Count [8]: 76
- Population Apoptotic (%) [9]: 54%
- Population Fragmented Nuclei (%) [9]: 21%
- Population Healthy Nuclei (%) [9]: 60%
- Population Hoechst High Intensity Objects (%) [9]: 6%
- Population Membrane Permeable-Phenotype (%) [9]: 11%
- Population Mitochondria Different-Phenotype (%) [9]: 50%
- Population Mitotic Cells (%) [9]: 45%
- Population Normal (%) [9]: 93%
- Population Pyknosed Nuclei (%) [9]: 18%
- Population Tubulin-Different-Phenotype (%) [9]: 49%
- Total Cell Count [9]: 163
- Population Apoptotic (%) [10]: 50%
- Population Fragmented Nuclei (%) [10]: 14%
- Population Healthy Nuclei (%) [10]: 70%
- Population Hoechst High Intensity Objects (%) [10]: 4%
- Population Membrane Permeable-Phenotype (%) [10]: 24%
- Population Mitochondria Different-Phenotype (%) [10]: 54%
- Population Mitotic Cells (%) [10]: 50%
- Population Normal (%) [10]: 95%
- Population Pyknosed Nuclei (%) [10]: 14%
- Population Tubulin-Different-Phenotype (%) [10]: 50%
- Total Cell Count [10]: 51
- Population Apoptotic (%) [11]: 96%
- Population Fragmented Nuclei (%) [11]: 52%
- Population Healthy Nuclei (%) [11]: 2%
- Population Hoechst High Intensity Objects (%) [11]: 20%
- Population Membrane Permeable-Phenotype (%) [11]: 100%
- Population Mitochondria Different-Phenotype (%) [11]: 100%
- Population Mitotic Cells (%) [11]: 3%
- Population Normal (%) [11]: 80%
- Population Pyknosed Nuclei (%) [11]: 45%
- Population Tubulin-Different-Phenotype (%) [11]: 100%
- Total Cell Count [11]: 142
- Population Apoptotic (%) [12]: 47%
- Population Fragmented Nuclei (%) [12]: 22%
- Population Healthy Nuclei (%) [12]: 45%
- Population Hoechst High Intensity Objects (%) [12]: 50%
- Population Membrane Permeable-Phenotype (%) [12]: 89%
- Population Mitochondria Different-Phenotype (%) [12]: 89%
- Population Mitotic Cells (%) [12]: 52%
- Population Normal (%) [12]: 50%
- Population Pyknosed Nuclei (%) [12]: 31%
- Population Tubulin-Different-Phenotype (%) [12]: 89%
- Total Cell Count [12]: 85

Structure (SMILES): CNC(=O)c1ccc(Nc2nc(OC3CCCC3)c3c(-c4ccc5nc(C)oc5c4)c[nH]c3n2)c(OC)c1
- Population Apoptotic (%) [1]: 36%
- Population Fragmented Nuclei (%) [1]: 10%
- Population Healthy Nuclei (%) [1]: 64%
- Population Hoechst High Intensity Objects (%) [1]: 2%
- Population Membrane Permeable-Phenotype (%) [1]: 58%
- Population Mitochondria Different-Phenotype (%) [1]: 45%
- Population Mitotic Cells (%) [1]: 63%
- Population Normal (%) [1]: 97%
- Population Pyknosed Nuclei (%) [1]: 25%
- Population Apoptotic (%) [2]: 30%
- Population Fragmented Nuclei (%) [2]: 14%
- Population Healthy Nuclei (%) [2]: 72%
- Population Hoechst High Intensity Objects (%) [2]: 6%
- Population Membrane Permeable-Phenotype (%) [2]: 63%
- Population Mitochondria Different-Phenotype (%) [2]: 40%
- Population Mitotic Cells (%) [2]: 70%
- Population Normal (%) [2]: 93%
- Population Pyknosed Nuclei (%) [2]: 13%
- Population Tubulin-Different-Phenotype (%) [2]: 100%
- Population Apoptotic (%) [3]: 30%
- Population Fragmented Nuclei (%) [3]: 1%
- Population Healthy Nuclei (%) [3]: 87%
- Population Hoechst High Intensity Objects (%) [3]: 1%
- Population Membrane Permeable-Phenotype (%) [3]: 62%
- Population Mitochondria Different-Phenotype (%) [3]: 18%
- Population Mitotic Cells (%) [3]: 70%
- Population Normal (%) [3]: 98%
- Population Pyknosed Nuclei (%) [3]: 11%
- Population Tubulin-Different-Phenotype (%) [3]: 90%
- Population Apoptotic (%) [4]: 25%
- Population Fragmented Nuclei (%) [4]: 22%
- Population Healthy Nuclei (%) [4]: 72%
- Population Hoechst High Intensity Objects (%) [4]: 22%
- Population Membrane Permeable-Phenotype (%) [4]: 54%
- Population Mitochondria Different-Phenotype (%) [4]: 26%
- Population Mitotic Cells (%) [4]: 75%
- Population Normal (%) [4]: 77%
- Population Pyknosed Nuclei (%) [4]: 4%
- Population Tubulin-Different-Phenotype (%) [4]: 65%
- Population Apoptotic (%) [5]: 89%
- Population Fragmented Nuclei (%) [5]: 12%
- Population Healthy Nuclei (%) [5]: 8%
- Population Hoechst High Intensity Objects (%) [5]: 5%
- Population Membrane Permeable-Phenotype (%) [5]: 92%
- Population Mitochondria Different-Phenotype (%) [5]: 84%
- Population Mitotic Cells (%) [5]: 10%
- Population Normal (%) [5]: 94%
- Population Pyknosed Nuclei (%) [5]: 79%
- Population Tubulin-Different-Phenotype (%) [5]: 100%
- Population Apoptotic (%) [6]: 60%
- Population Fragmented Nuclei (%) [6]: 25%
- Population Healthy Nuclei (%) [6]: 48%
- Population Hoechst High Intensity Objects (%) [6]: 11%
- Population Membrane Permeable-Phenotype (%) [6]: 65%
- Population Mitochondria Different-Phenotype (%) [6]: 73%
- Population Mitotic Cells (%) [6]: 40%
- Population Normal (%) [6]: 88%
- Population Pyknosed Nuclei (%) [6]: 25%
- Population Apoptotic (%) [7]: 43%
- Population Fragmented Nuclei (%) [7]: 6%
- Population Healthy Nuclei (%) [7]: 73%
- Population Hoechst High Intensity Objects (%) [7]: 1%
- Population Membrane Permeable-Phenotype (%) [7]: 43%
- Population Mitochondria Different-Phenotype (%) [7]: 18%
- Population Mitotic Cells (%) [7]: 56%
- Population Normal (%) [7]: 98%
- Population Pyknosed Nuclei (%) [7]: 20%
- Population Tubulin-Different-Phenotype (%) [7]: 71%
- Population Apoptotic (%) [8]: 62%
- Population Fragmented Nuclei (%) [8]: 23%
- Population Healthy Nuclei (%) [8]: 67%
- Population Hoechst High Intensity Objects (%) [8]: 14%
- Population Membrane Permeable-Phenotype (%) [8]: 30%
- Population Mitochondria Different-Phenotype (%) [8]: 28%
- Population Mitotic Cells (%) [8]: 37%
- Population Normal (%) [8]: 85%
- Population Pyknosed Nuclei (%) [8]: 8%
- Population Tubulin-Different-Phenotype (%) [8]: 55%

Reference: ChEMBL document CHEMBL4689842, “EUbOPEN Chemogenomics Library wave 1” (2021)
